# In the library only some 2.6% were active in any assay of this set; here they are far more common.
# SENP8 block-1 – human SENP8 protease inhibitors, primary screen, biochemical, fluorescence, Nedd8 protein substrate, uHTS; Sentrin-specific protease 8 (Homo sapiens), Q96LD8; recombinant SENP8; inhibition, % at 20 µM; 360,000 tested, 0.64% active; in the data active = inhibition mostly above about 40%, no sharp cut-off; inactive = mostly below about 27%
# Target sequence (Q96LD8 whole entry, looked up): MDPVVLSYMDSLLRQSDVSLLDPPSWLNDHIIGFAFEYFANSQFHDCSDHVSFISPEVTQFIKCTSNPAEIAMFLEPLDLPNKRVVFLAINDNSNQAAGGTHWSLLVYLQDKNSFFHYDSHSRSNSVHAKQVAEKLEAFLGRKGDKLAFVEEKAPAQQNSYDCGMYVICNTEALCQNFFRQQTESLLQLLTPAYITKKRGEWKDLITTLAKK
# SENP6 block – SENP6 protease inhibitors, primary screen, biochemical, luminescence, uHTS. inhibition, % at 10 µM. AID 2599, 2010. 330,000 tested, 1.8% active. Sentrin-specific protease 6 (Homo sapiens), Q9GZR1. Recombinant SENP6 catalytic domain, aminoluciferin luminescence;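 active = inhibition above about 50% at the single tested dose, limit read from the data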
# SENP8 block-2 – SENP8 protease inhibitors, primary screen, biochemical, luminescence | Sentrin-specific protease 8 (Homo sapiens), Q96LD8 | purified SENP8, Z-RLRGG-aminoluciferin cleavage | inhibition, % at 10 µM | 330,000 tested, 1.2% active; in the data active = inhibition above about 50%
# SENP7 inh – SENP7 protease inhibitors, primary screen, biochemical, luminescence, uHTS. recombinant SENP7, Z-RLRGG-aminoluciferin luminescence, 40 min. inhibition, % at 5 µM. 330,000 tested, 1.5% active;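 active = inhibition above about 50% at the single test dose, limit read from the data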
# SENP1 FRET inh – human SENP1 catalytic domain inhibitors, primary screen, biochemical, FRET, uHTS; Sentrin-specific protease 1 (Homo sapiens), Q9P0U3; 360,000 tested, 0.21% active; recombinant SENP1 catalytic domain, CyPet-SUMO1-YPet FRET cleavage; inhibition, % at 10 µM; AID 624204, 2012;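 active = inhibition at least 30% at 10 µM, raw YFP signal under a set limit, fluorescence ratio 0.5 to 1.5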
# Target sequence (Q9P0U3 419-644 limits assumed): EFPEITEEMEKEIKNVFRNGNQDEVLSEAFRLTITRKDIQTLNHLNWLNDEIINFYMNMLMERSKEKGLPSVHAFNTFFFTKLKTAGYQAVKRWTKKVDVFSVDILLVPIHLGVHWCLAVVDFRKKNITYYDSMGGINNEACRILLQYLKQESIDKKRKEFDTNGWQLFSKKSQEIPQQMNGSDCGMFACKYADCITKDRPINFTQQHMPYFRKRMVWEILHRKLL
#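 Assay system – human recombinant His6-tagged SENP1 catalytic domain enzyme · Input – SENP1 enzyme, 20 pM final · Buffer or medium – Tris pH 8 buffer plus EDTA, NaCl, BME, BSA, NP40, catalase · Schedule – 50 min reaction at room temperature · Technique – FRET read of cyan and yellow fluorescence · Control set – no-enzyme wells low, DMSO-plus-enzyme wells high control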
# Platelet DG rel – inhibitors of platelet dense granule secretion, primary screen, cell-based, MLPCN, human platelets | 300,000 tested, 0.22% active | human platelet-rich plasma, SFLLRN dense granule ATP release, luminescence | inhibition, %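 (compounds screened at 7.5 µM in platelet-rich plasma)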 | AID 1663, 2009;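 active = mean replicate score, as percent of positive control, at or above 50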
# SENP8 confirm – SENP8 protease inhibitors, retest, confirmation, biochemical, luminescence, single concentration; shares compounds with SENP7 inh; Recombinant SENP8, Z-RLRGG-aminoluciferin luminescence, 60 min; inhibition, % at 12.5 µM; 6,200 tested, 40% active;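 active = mean inhibition across replicates above about 50%, limit read from the data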
# SENP6 confirm – SENP6 protease inhibitors, confirmation, biochemical, luminescence, single concentration; 6,200 tested, 58% active; inhibition, % at 12.5 µM; AID 488915, 2010; shares compounds with SENP7 inh; recombinant SENP6, Z-RLRGG-aminoluciferin luminescence
# SENP7 conf – SENP7 protease inhibitors, retest, confirmation, biochemical, luminescence, single concentration; shares compounds with SENP7 inh; recombinant SENP7, Z-RLRGG-aminoluciferin luminescence, 40 min; inhibition, % at 12.5 µM; 6,200 tested, 69% active
# Casp3 SENP sel – caspase-3 protease inhibitors, confirmation, selectivity assay for SENP inhibitor project, biochemical, single concentration. 6,200 tested, 60% active. inhibition, % at 12.5 µM. AID 488918, 2010. shares compounds with SENP7 inh. purified caspase-3, Z-DEVD-aminoluciferin luminescence, 60 min;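 active = mean inhibition above about 50%, limit read from the data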
# Target sequence (P42574 28-227 limits assumed): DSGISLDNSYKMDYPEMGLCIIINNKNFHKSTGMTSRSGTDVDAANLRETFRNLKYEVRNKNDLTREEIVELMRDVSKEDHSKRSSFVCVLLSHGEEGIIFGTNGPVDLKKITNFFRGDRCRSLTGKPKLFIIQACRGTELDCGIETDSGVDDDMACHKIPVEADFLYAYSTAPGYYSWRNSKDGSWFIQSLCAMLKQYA
# SENP luc ctr – counter-screen for SENP inhibitors: luminescence interference; shares compounds with SENP7 inh; Pre-incubated SENP8/Z-RLRGG-aminoluciferin, luciferase luminescence interference; inhibition, % at 12.5 µM; 6,200 tested, 39% active; AID 488919;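 active = mean inhibition above about 50% when retested at one dose, limit read from the data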
# A number is an active result; - = inactive; . = no result given.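 Rule for the calls, unless noted: active = mean inhibition above about 50% in the one-dose retest (limit read from the data); inactive = the rest.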
SMILES,SENP8 block-1,SENP6 block,SENP8 block-2,SENP7 inh,SENP1 FRET inh,Platelet DG rel,SENP8 confirm,SENP6 confirm,SENP7 conf,Casp3 SENP sel,SENP luc ctr
O=C(O)CCN1C(=O)/C(=C\c2ccc(OCc3ccccc3)c(OCc3ccccc3)c2)SC1=S,-,-,-,-,-,-,.,.,.,.,.
Oc1ccc(C=Nc2cccc3ncccc23)c(O)c1,-,91.2,-,-,-,-,-,-,-,-,-
c1csc(-c2ccc(N3CCOCC3)nn2)c1,-,54.0,-,66.8,-,-,56.9,55.6,86.1,87.7,63.3
Fc1ccc(NC(=S)Nc2cccc3ccccc23)cc1,-,65.3,-,-,-,-,-,-,-,-,-
Cc1ccc(C(=O)ONc2ccc(N=NC(=O)c3ccccc3O)cc2)cc1,-,-,-,-,-,-,.,.,.,.,.
Nc1c(N=Nc2ccccc2F)c(=O)[nH]n1-c1ccccc1,-,80,55,77,-,-,-,-,53,-,-
C=CCN1C(=O)c2ccccc2NC1c1cc(Br)cs1 (stereo not drawn),-,-,-,-,-,-,.,.,.,.,.
COc1ccccc1CNC(=O)COc1cc(O)c2c(c1)OC(C)(C)CC2=O,-,.,.,.,-,.,.,.,.,.,.
Cc1ccc(C)n1-c1ccc(C(=O)NCc2cccnc2)cc1,-,-,-,-,-,-,.,.,.,.,.
O=C(Cn1cc(SCc2ccc(F)cc2)c2ccccc21)N1CCOCC1,-,58,-,-,-,-,50,-,79,-,-
Cc1ccc(Nc2nc(Cl)c(C=O)s2)cc1Cl,-,94,93,87,-,-,69,96,85,52,-
CCOC(=O)c1c(NC(=O)C2C3CCC(O3)C2C(=O)O)sc(C)c1-c1ccc(C)cc1 (stereo not drawn),-,-,-,-,-,-,.,.,.,.,.
Cc1cccc(NC(=O)c2ccc3c(Cl)c4c(nc3c2)CCCC4)n1,-,-,-,87.0,-,-,-,-,-,-,-
Fc1ccc(-c2noc(-c3ccc4c(c3)CCO4)n2)cc1,-,79,67,96,-,-,-,53,-,71,-
CCN(Cc1nc(-c2cccc(C)c2)no1)C(=O)c1ccc2c(c1)OCO2,-,-,-,-,-,-,.,.,.,.,.
CC(C)c1ccc(OCc2nc(-c3ccccn3)no2)c(Br)c1,-,85,67,69,-,-,74,82,93,63,70
CCN(C[C@H]1N[C@@](CC)(C(=O)OC)[C@H]2C(=O)N(C)C(=O)[C@@H]12)C(=O)C1CCCCC1,-,-,-,-,-,.,.,.,.,.,.
Nc1ccc2c(c1)C(=O)c1ccccc1C2=O,-,53,-,-,-,-,55,50,80,54,-
O=C(Nc1ccccc1)Nc1cccc2nsnc12,-,95,91,95,-,-,96,96,100,92,90
COc1ccc(CNC(=O)c2csc3c2CCCC3)cc1,-,-,-,-,-,.,.,.,.,.,.
CCCCCCCCCCCCCCCC[n+]1cccc2ccccc21,-,-,-,-,-,.,.,.,.,.,.
CCc1ccc(OCc2nc(-c3ccccn3)no2)c(Br)c1,-,93,90,91,-,-,95,96,101,87,79
COc1cc(/C=N/Nc2ccc(C(=O)O)cc2)ccc1O,-,98.7,95.6,98.1,-,-,97.5,97.9,102.6,94.4,96.7
COc1ccc(C(=O)CC(Sc2ccccc2N)c2ccc(OC)cc2)cc1 (stereo not drawn),-,.,.,.,-,.,.,.,.,.,.
CCSC1=N/C(=C\c2ccc3c(c2)OCO3)C(=O)S1,-,-,-,-,-,-,.,.,.,.,.
SMILES,SENP8 block-1,SENP6 block,SENP8 block-2,SENP7 inh,SENP1 FRET inh,Platelet DG rel,SENP8 confirm,SENP6 confirm,SENP7 conf,Casp3 SENP sel,SENP luc ctr
CCOc1ccc(N=Cc2c(C)[nH]n(-c3nc4ccccc4[nH]3)c2=O)cc1,-,94,80,85,-,-,-,-,50,75,69
N#C/C(=C\C1=C(N2CCOCC2)C(=C\c2ccc(Cl)cc2)/CC1)C(=O)Nc1ccccc1F,-,.,.,.,-,-,.,.,.,.,.
CCC(C)Sc1ccc([C@@H]2[C@H]3C(=O)N(C)C(=O)[C@H]3[C@]3(C(=O)OC)CCCN23)cc1 (stereo partly drawn),-,-,-,-,-,.,.,.,.,.,.
Brc1ccc(/C=N/Nc2nc3ccccc3o2)cc1,-,-,-,55,-,-,-,-,-,-,-
COc1cccc(NC(=O)c2csc3c2CCCC3)c1,-,68,54,62,-,-,59,59,87,-,-
CCOC(=O)C1=C[C@@H](C(C)C)N(S(=O)(=O)c2ccc(C)cc2)[C@H]1c1ccc(C(C)C)cc1,-,.,.,.,-,.,.,.,.,.,.
CCCC#Cc1ccc2c(c1)COc1c3ccccc3nn1-2,-,92,89,73,-,-,53,70,90,86,-
CCCCN1C(=O)C(=O)N(CC(=O)Nc2ccc(OC(F)(F)F)cc2)C1=O,-,-,-,-,-,.,.,.,.,.,.
O=C(NCc1nc(-c2ccc(Cl)cc2)no1)c1ccco1,-,-,-,-,-,-,.,.,.,.,.
CC(C)C(C)N(Cc1ccc(C(=O)O)cc1)C(=O)c1ccc2ccccc2n1 (stereo not drawn),-,-,-,-,-,-,.,.,.,.,.
COc1ccc(S(=O)(=O)N2CCN(Cc3c[nH]c4ccccc34)CC2)cc1,-,-,-,-,-,-,.,.,.,.,.
O=S(=O)(c1ccc(Br)cc1)c1nc(-c2ccccc2)oc1NCCN1CCOCC1,-,-,-,-,-,-,.,.,.,.,.
O=C(c1cc(-c2cccs2)on1)N1CCOCC1,-,-,-,-,-,-,.,.,.,.,.
O=C(Cc1cccs1)Nc1ccc(-c2nc3ccccc3[nH]2)cc1,-,59,-,84,-,-,-,-,87,68,-
CCC(=O)c1cc(F)c(N2CCN(S(=O)(=O)c3ccccc3)CC2)cc1C,-,-,-,52,-,-,-,-,-,-,-

# Bioassay records (PubChem BioAssay)
